Active and inactive are the calls of the source.
Experiments:
[1] = target: Cholinesterase (Homo sapiens) (UniProt P06276); assay: Inhibition of human BchE using butyrylthiocholine as substrate by spectrophotometric multiwell plate assay
[2] = Inhibition of human intestinal CE-mediated irinotecan hydrolysis
Procedure, shortened: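 Human intestinal CE (25 U per reaction; 1 U converts 1 nmole o-nitrophenyl acetate/min) with 20µM CPT-11 in 50mM Hepes pH7.4, inhibitor 1nM to 100µM. Incubated 37°C for 5 min, stopped with cold acidified methanol, centrifuged. SN-38 measured by reverse phase HPLC. Fractional inhibition fitted to partial inhibition equation, model chosen by Akaike's criteria, Ki from best fit.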

[3] = Inhibition of human intestinal CE-mediated O-nitrophenyl acetate hydrolysis by spectrophotometry
Procedure, shortened: (§1)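 Enzyme activity read spectrophotometrically as release of o-nitrophenol from o-nitrophenyl acetate across increasing inhibitor concentrations. Inhibitors were freshly dissolved in DMSO, typically as 10mM stocks. Fractional inhibition was plotted against inhibitor concentration and fitted to a partial-inhibition equation including Ks, α and β. Inhibition mode was chosen by Akaike's information criteria, and Ki was taken from the best-fit model.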

[4] = target: Acetylcholinesterase (Homo sapiens) (UniProt P22303); assay: Inhibition of human AchE using acetylthiocholine as substrate by spectrophotometric multiwell plate assay
Chain of Acetylcholinesterase (Homo sapiens) (P22303 whole entry): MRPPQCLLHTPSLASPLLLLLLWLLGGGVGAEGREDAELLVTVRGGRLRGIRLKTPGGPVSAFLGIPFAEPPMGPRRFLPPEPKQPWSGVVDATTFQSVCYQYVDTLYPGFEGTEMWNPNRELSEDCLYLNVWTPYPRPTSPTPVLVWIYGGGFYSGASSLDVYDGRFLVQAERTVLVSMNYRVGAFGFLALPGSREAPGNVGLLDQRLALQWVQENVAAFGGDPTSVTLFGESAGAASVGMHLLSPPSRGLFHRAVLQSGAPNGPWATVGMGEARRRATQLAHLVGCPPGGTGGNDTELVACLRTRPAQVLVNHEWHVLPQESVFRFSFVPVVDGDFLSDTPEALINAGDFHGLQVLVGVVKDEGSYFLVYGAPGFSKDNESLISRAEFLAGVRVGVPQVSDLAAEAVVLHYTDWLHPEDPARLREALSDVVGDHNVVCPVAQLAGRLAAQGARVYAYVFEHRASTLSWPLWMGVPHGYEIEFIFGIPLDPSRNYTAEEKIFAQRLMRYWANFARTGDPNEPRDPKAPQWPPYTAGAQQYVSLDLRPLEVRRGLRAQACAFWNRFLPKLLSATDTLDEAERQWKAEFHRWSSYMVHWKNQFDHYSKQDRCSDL

[5] = target: T1, Liver carboxylesterase 1 (Homo sapiens, UniProt P23141); assay: Inhibition of human liver CE1-mediated O-nitrophenyl acetate hydrolysis by spectrophotometry; procedure, shortened: as §1
T1 sequence (P23141 whole entry): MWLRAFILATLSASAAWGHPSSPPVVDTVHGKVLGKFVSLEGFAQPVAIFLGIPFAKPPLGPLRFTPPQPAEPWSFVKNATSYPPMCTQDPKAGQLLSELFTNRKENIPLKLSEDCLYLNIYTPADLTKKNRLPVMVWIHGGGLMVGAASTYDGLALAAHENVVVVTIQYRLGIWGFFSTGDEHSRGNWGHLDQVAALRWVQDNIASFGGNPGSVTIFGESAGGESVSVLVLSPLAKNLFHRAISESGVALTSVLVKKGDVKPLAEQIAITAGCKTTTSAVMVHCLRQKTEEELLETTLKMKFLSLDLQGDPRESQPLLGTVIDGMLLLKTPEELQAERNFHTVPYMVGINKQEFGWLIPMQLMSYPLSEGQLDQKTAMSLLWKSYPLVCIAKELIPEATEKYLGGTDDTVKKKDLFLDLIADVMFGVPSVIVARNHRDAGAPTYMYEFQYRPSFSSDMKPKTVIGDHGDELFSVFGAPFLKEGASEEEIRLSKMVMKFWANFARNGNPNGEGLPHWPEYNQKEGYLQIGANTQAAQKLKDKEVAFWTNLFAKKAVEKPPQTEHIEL

Chain of Cholinesterase (Homo sapiens) (P06276 whole entry): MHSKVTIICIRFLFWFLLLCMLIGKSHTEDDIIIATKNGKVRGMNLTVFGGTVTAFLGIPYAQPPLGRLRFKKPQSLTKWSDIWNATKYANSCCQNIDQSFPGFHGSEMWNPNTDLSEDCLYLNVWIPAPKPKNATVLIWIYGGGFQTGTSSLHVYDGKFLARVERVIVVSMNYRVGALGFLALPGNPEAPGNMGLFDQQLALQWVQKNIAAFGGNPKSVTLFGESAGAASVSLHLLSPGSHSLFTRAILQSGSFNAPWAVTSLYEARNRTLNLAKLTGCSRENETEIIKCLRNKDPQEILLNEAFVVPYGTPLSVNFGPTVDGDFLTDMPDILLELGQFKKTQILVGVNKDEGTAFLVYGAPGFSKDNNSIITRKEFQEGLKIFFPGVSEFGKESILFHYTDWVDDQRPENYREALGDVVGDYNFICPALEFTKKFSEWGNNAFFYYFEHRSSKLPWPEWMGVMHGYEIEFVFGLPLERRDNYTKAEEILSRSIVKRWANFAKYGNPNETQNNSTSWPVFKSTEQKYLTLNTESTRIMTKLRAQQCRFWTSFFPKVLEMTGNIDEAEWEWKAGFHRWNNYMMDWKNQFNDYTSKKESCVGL

| SMILES | Activity [1] | Ki [2] [nM] | Ki [3] [nM] | Activity [4] | Ki [5] [nM] |
| --- | --- | --- | --- | --- | --- |
| O=S(=O)(Nc1ccc(NS(=O)(=O)c2cccc(Cl)c2)cc1)c1cccc(Cl)c1 | inactive | 62 | 74 | inactive | > 100000 |
| O=S(=O)(Nc1ccc(NS(=O)(=O)c2ccc(F)cc2)cc1)c1ccc(F)cc1 | inactive | 79 | 355 | inactive | > 100000 |
| O=S(=O)(Nc1ccc2c(c1)Cc1cc(NS(=O)(=O)c3ccccc3)ccc1-2)c1ccccc1 | inactive | 84.7 | 90.8 | inactive | > 100000 |
| O=S(=O)(Nc1ccc2c(c1)Cc1cc(NS(=O)(=O)c3cccc(Cl)c3)ccc1-2)c1cccc(Cl)c1 | inactive | 52.8 | 13.9 | inactive | > 100000 |
| O=S(=O)(Nc1ccc2c(c1)Cc1cc(NS(=O)(=O)c3ccc(Cl)cc3)ccc1-2)c1ccc(Cl)cc1 | inactive | 37.7 | 23.5 | inactive | > 100000 |
| O=S(=O)(Nc1ccc(NS(=O)(=O)c2cccc(F)c2)cc1)c1cccc(F)c1 | inactive | 152 | 248 | inactive | > 100000 |
| Cc1c(C)c(NS(=O)(=O)c2ccc(F)cc2)c(C)c(C)c1NS(=O)(=O)c1ccc(F)cc1 | inactive | > 100000 | > 100000 | inactive | > 100000 |
| O=S(=O)(Nc1ccc(NS(=O)(=O)c2cccc(Br)c2)cc1)c1cccc(Br)c1 | inactive | 121 | 67 | inactive | > 100000 |
| O=S(=O)(Nc1ccc(NS(=O)(=O)c2c(F)cccc2F)cc1)c1c(F)cccc1F | inactive | > 100000 | 5260 | inactive | > 100000 |
| Cc1c(C)c(NS(=O)(=O)c2cc(Cl)cc(Cl)c2)c(C)c(C)c1NS(=O)(=O)c1cc(Cl)cc(Cl)c1 | inactive | > 100000 | 2600 | inactive | > 100000 |
| O=S(=O)(Nc1ccc2c(c1)Cc1cc(NS(=O)(=O)c3cccc(Br)c3)ccc1-2)c1cccc(Br)c1 | inactive | 39.7 | 21.2 | inactive | > 100000 |
